From ChEMBL document CHEMBL5108029, “SILAC-based chemoproteomics reveals a neoligan analogue as an anti-inflammatory agent targeting IRGM to ameliorate cytokine storm” (Eur J Med Chem, 2022)
Calls of active or inactive are those of the source. The calls are words filed in the database; no cut-off is given here.

Columns and labels:
CD4+ve Th [1] = assay: Inhibition of cytokine storm in ConA/1L-12-stimulated C57BL/6 mouse CD4+ T-lymphocytes assessed as reduction in Th1 cell differentiation by measuring proportion of CD4+IFNgamma-positive cells at 500 nM incubated for 48 hrs by flow cytometry (reference value: 69%); format: functional; parameters: scale not given: the % may be the effect or the level left
Method in brief: (§1)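 Splenocytes from C57BL/6 mice after erythrocyte lysis, filtration and counting. Cultured in complete medium with ConA and IL-2 under Th1, Th2 or Th17 differentiation conditions with compound for 48 h. Then PMA, ionomycin and GolgiStop (1:1000) for 4 h. CD4 and intracellular cytokines stained and read by flow cytometry.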

CD4+ve Th [2] = assay: Inhibition of cytokine storm in ConA/1L-12-stimulated C57BL/6 mouse CD4+ T-lymphocytes assessed as reduction in Th2 cell differentiation by measuring proportion of CD4+IL4-negative cells at 500 nM incubated for 48 hrs by flow cytometry (reference value: 32.4%); format: functional; parameters: scale not given: the % may be the effect or the level left; method in brief: as §1
CD4+ve Th [3] = assay: Inhibition of cytokine storm in ConA/1L-12-stimulated C57BL/6 mouse CD4+ T-lymphocytes assessed as reduction in Th2 cell differentiation by measuring proportion of CD4+IL4-positive cells at 500 nM incubated for 48 hrs by flow cytometry (reference value: 67.6%); format: functional; parameters: scale not given: the % may be the effect or the level left; method in brief: as §1
RAW264.7 [4] = assay: Anti-inflammatory activity against LPS-stimulated mouse RAW264.7 cells assessed as reduction in TNF-alpha expression of M1 macrophages at 100 to 500 nM incubated for 48 hrs in presence of LPS by flow cytometry; format: functional, cell-based; conditions: dose 100-500 nM
Method in brief: (§2)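 RAW 264.7 cells in DMEM with 10% heat-inactivated FBS at 37 °C, 5% CO2, subcultured at 70–80% confluence. Seeded at 1 × 10^6 cells/mL in medium with 1 μg/mL LPS, with compound at final 100 nM or 500 nM. After 48 h, M1 differentiation and TNF-α are read by flow cytometry.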

CD4+ve Th [5] = assay: Inhibition of cytokine storm in ConA/1L-12-stimulated C57BL/6 mouse CD4+ T-lymphocytes assessed as reduction in Th17 cell differentiation by measuring proportion of CD4+IL17A-positive cells at 500 nM incubated for 48 hrs by flow cytometry (reference value: 68.4%); format: functional; parameters: scale not given: the % may be the effect or the level left; method in brief: as §1
CD4+ve Th [6] = assay: Inhibition of cytokine storm in ConA/1L-12-stimulated C57BL/6 mouse CD4+ T-lymphocytes assessed as reduction in Th17 cell differentiation by measuring proportion of CD4+IL17A-negative cells at 500 nM incubated for 48 hrs by flow cytometry (reference value: 31.6%); format: functional; parameters: scale not given: the % may be the effect or the level left; method in brief: as §1
CD4+ve Th [7] = assay: Cytotoxicity against C57BL/6 mouse CD4+ T-lymphocytes at 500 nM measured upto 48 hrs; format: toxicity, cell-based; conditions: 0.5 µM
CD4+ve Th [8] = assay: Inhibition of cytokine storm in ConA/1L-12-stimulated C57BL/6 mouse CD4+ T-lymphocytes assessed as reduction in Th1 cell differentiation by measuring proportion of CD4+IFNgamma-negative cells at 500 nM incubated for 48 hrs by flow cytometry (reference value: 31%); format: functional; parameters: scale not given: the % may be the effect or the level left; method in brief: as §1
RAW264.7 [9] = assay: Anti-inflammatory activity against LPS-stimulated mouse RAW264.7 cells assessed as TNF-alpha expression of M1 macrophages at 500 nM incubated for 48 hrs in presence of LPS by flow cytometry (reference value: 82.1%); format: functional; method in brief: as §2
RAW264.7 [10] = assay: Anti-inflammatory activity against LPS-stimulated mouse RAW264.7 cells assessed as TNF-alpha expression of M1 macrophages at 100 nM incubated for 48 hrs in presence of LPS by flow cytometry (reference value: 82.1%); format: functional; method in brief: as §2
RAW264.7 [11] = assay: Anti-inflammatory activity against LPS-stimulated mouse RAW264.7 cells assessed as proportion of polarized M1 macrophages at 500 nM incubated for 48 hrs in presence of LPS by flow cytometry (reference value: 90.3%); format: functional; method in brief: as §2
RAW264.7 [12] = assay: Anti-inflammatory activity against LPS-stimulated mouse RAW264.7 cells assessed as proportion of polarized M1 macrophages at 100 nM incubated for 48 hrs in presence of LPS by flow cytometry (reference value: 90.3%); format: functional; method in brief: as §2
Mus musculus [13] = assay: Anti-inflammatory activity against CLP-induced sepsis C57BL/6J mouse model assessed as proportion of M1 macrophages at 100 mg/kg by flow cytometry (reference value: 98.4%); format: functional
Mus musculus [14] = assay: Anti-inflammatory activity against CLP-induced sepsis C57BL/6J mouse model assessed as proportion of Tr1 cells producing IL-10 at 100 mg/kg by flow cytometry (reference value: 24.5%); format: functional
[15] = biological target: T1, Immunity-related GTPase family M protein 1 (Mus musculus) (UniProt Q60766); assay: Binding affinity to IRGM in LPS-stimulated mouse RAW264.7 cells by competitive pull down based immunoblot analysis; format: cell-based; conditions: dose 10-100 µM, DDE = dose-dependent effect
T1 sequence (whole entry): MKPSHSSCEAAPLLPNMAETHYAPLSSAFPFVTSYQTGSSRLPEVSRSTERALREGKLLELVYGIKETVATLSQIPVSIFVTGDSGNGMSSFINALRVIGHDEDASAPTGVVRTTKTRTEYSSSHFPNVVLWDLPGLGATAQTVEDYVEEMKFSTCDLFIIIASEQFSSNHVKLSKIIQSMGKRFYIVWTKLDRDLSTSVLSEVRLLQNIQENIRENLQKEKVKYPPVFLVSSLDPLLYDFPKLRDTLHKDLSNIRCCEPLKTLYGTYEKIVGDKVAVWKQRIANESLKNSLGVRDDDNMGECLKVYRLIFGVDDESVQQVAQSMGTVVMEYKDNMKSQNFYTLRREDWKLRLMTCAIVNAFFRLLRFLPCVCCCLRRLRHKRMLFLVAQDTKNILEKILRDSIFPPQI
Method in brief: (§3)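 Lysates of LPS-polarized (1 μg/mL, 48 h) RAW 264.7 cells at 2 mg/mL, incubated 3 h at room temperature with 100 μM probe 10 plus competitor at 10–100 μM. Then UV 365 nm crosslinking, click with biotin-azide, streptavidin pull-down, and immunoblotting for IRGM.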

Mus musculus [16] = assay: Anti-inflammatory activity against CLP-induced sepsis C57BL/6J mouse model assessed as proportion of Foxp3-positive Treg cells at 100 mg/kg by flow cytometry (reference value: 2.08%); format: functional
[17] = Inhibition of cytokine storm in CLP-induced sepsis C57BL/6J mouse model assessed as disruption of Th1 and Th2 cells imbalance by measuring CD4+IFNgamma-negative cells at 100 mg/kg by flow cytometry (reference value: 26.3%); format: functional; parameters: scale not given: the % may be the effect or the level left
[18] = biological target: T1, Immunity-related GTPase family M protein 1 (Mus musculus); assay: Binding affinity to IRGM in LPS-stimulated mouse RAW264.7 cells at 100 uM preincubated with LPS for 48 hrs followed by incubation with compound for 3 hrs by SILAC-pull down based analysis; format: cell-based
Method in brief: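 RAW 264.7 cells were SILAC heavy- or light-labeled and polarized with 1 μg/mL LPS for 48 h. Lysates at 2 mg/mL in PBS: heavy with probe 10 (100 μM), light with 100 μM competitor, 3 h at room temperature. Then 365 nm UV at 4 °C and click with biotin-azide (final 500 μM) and Cu+ (final 1 mM) for 3 h. Acetone precipitation, streptavidin bead capture, SDS-PAGE and MS; Heavy/Light ratios by MaxQuant.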

[19] = Inhibition of cytokine storm in CLP-induced sepsis C57BL/6J mouse model assessed as reduction in Th17 cell differentiation by measuring CD4+IL17A-positive cells at 100 mg/kg by flow cytometry (reference value: 49.8%); format: functional; parameters: scale not given: the % may be the effect or the level left
[20] = Inhibition of cytokine storm in CLP-induced sepsis C57BL/6J mouse model assessed as disruption of Th1 and Th2 cells imbalance by measuring CD4+IFNgamma-positive cells at 100 mg/kg by flow cytometry (reference value: 73.7%); format: functional; parameters: scale not given: the % may be the effect or the level left
[21] = biological target: T2, Immunity-related GTPase family M protein (Homo sapiens) (UniProt A1A4Y4); assay: Binding affinity to IRGM (unknown origin) assessed as protection of protein from temperature-dependent denaturation at 100 uM by CETSA analysis
T2 sequence (whole entry): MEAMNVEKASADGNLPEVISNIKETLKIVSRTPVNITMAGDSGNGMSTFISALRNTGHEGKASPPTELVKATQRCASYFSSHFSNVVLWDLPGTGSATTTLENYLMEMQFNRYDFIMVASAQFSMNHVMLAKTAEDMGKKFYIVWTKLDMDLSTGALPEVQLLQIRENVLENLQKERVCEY

[22] = biological target: T2, Immunity-related GTPase family M protein (Homo sapiens); assay: Binding affinity to IRGM (unknown origin) by gene ontology analysis
Mus musculus [23] = assay: Anti-inflammatory activity against CLP-induced sepsis C57BL/6J mouse model assessed as reduction in edema and hepatocyte necrosis at 100 mg/kg by Hematoxylin and eosin staining based analysis; format: functional, organism-based
Method in brief: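 Liver tissue from CLP-septic C57BL/6J male mice (8–10 wk), stained with H&E and examined for edema and hepatocyte necrosis.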

[24] = biological target: T2, Immunity-related GTPase family M protein (Homo sapiens); assay: Binding affinity to IRGM (unknown origin) assessed as protection of protein from pronase proteolysis by DARTS analysis; conditions: dose 1-100 µM, DDE = dose-dependent effect
Method in brief: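 DARTS: samples treated with compound at 1–100 μM, then digested with pronase; IRGM detected by immunoblot.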

[25] = Inhibition of cytokine storm in CLP-induced sepsis C57BL/6J mouse model assessed as disruption of Th1 and Th2 cells imbalance by measuring CD4+IL4-positive cells at 100 mg/kg by flow cytometry (reference value: 4.69%); format: functional; parameters: scale not given: the % may be the effect or the level left
[26] = Inhibition of cytokine storm in CLP-induced sepsis C57BL/6J mouse model assessed as reduction in Th17 cell differentiation by measuring CD4+IL17A-negative cells at 100 mg/kg by flow cytometry (reference value: 50.2%); format: functional; parameters: scale not given: the % may be the effect or the level left
[27] = Inhibition of cytokine storm in CLP-induced sepsis C57BL/6J mouse model assessed as disruption of Th1 and Th2 cells imbalance by measuring CD4+IL4-negative cells at 100 mg/kg by flow cytometry (reference value: 95.3%); format: functional; parameters: scale not given: the % may be the effect or the level left
[28] = biological target: T1, Immunity-related GTPase family M protein 1 (Mus musculus); assay: Binding affinity to IRGM in LPS-stimulated mouse RAW264.7 cells at 100 uM preincubated with LPS for 48 hrs followed by incubation with compound for 3 hrs by immunoblot analysis; format: cell-based; method in brief: as §3
RAW264.7 [29] = assay: Anti-inflammatory activity against LPS-stimulated mouse RAW264.7 cells assessed as reduction in M1 polarization of macrophages at 100 to 500 nM incubated for 48 hrs in presence of LPS by flow cytometry; format: functional, cell-based; conditions: dose 100-500 nM; method in brief: as §2
Mus musculus [30] = assay: Anti-inflammatory activity against CLP-induced sepsis C57BL/6J mouse model assessed as proportion of neutrophils at 100 mg/kg by flow cytometry (reference value: 6.6%); format: functional

SMILES	Activity (CD4+ve Th [1])	Activity (CD4+ve Th [2])	Activity (CD4+ve Th [3])	Activity (RAW264.7 [4])	Activity (CD4+ve Th [5])	Activity (CD4+ve Th [6])	Activity (CD4+ve Th [7])	Activity (CD4+ve Th [8])	Activity (RAW264.7 [9])	Activity (RAW264.7 [10])	Activity (RAW264.7 [11])	Activity (RAW264.7 [12])	Activity (RAW264.7 [29])	also measured
C=CCC1=C[C@]2(OC)C(=CC1=O)O[C@H](c1ccc(OC)c(OC)c1)[C@H]2C	24.3%	85.7%	14.3%	Active	21.4%	78.6%	Non-Toxic	75.7%						
COc1ccc(/C=C/COc2cccc(O)c2)cc1OC	25.1%	76%	24%	Active	25.9%	74.1%	Non-Toxic	74.9%						
C#CCCC1(CCOc2cc3c(cc2CC=C)[C@H](C)[C@@H](c2ccc(OC)c(OC)c2)O3)N=N1									26.6%	28.9%	82.6%	81.8%		
C=CCc1cc2c(cc1O)O[C@H](c1ccc(OC)c(OC)c1)[C@H]2C	42.8%	64.9%	35.1%	Active	42.3%	57.7%	Non-Toxic	57.2%	22.8%	19.5%	83.2%	82.9%	Active	Activity (Mus musculus [13]): 71.3%; Activity (Mus musculus [14]): 11.2%; Activity [15]: Dde; Activity (Mus musculus [16]): 0.53%; Activity [17]: 88.7%; Activity [18]: Active; Activity [19]: 17.5%; Activity [20]: 11.3%; Activity [21]: Active; Activity [22]: Active; Activity (Mus musculus [23]): Active; Activity [24]: Dde; Activity [25]: 1.53%; Activity [26]: 82.5%; Activity [27]: 98.5%; Activity [28]: Active; Activity (Mus musculus [30]): 1.09%
C[C@]12CCC(=O)C=C1CC[C@@H]1[C@@H]2[C@@H](O)C[C@@]2(C)[C@H]1CC[C@]2(O)C(=O)CO				Active										
C=CCOc1cccc(OC/C=C/c2ccc(OC)c(OC)c2)c1	25.6%	85.2%	14.8%	Active	23.9%	76.1%	Non-Toxic	74.4%					Active	
